Peptide text beside a SMILES is read from it.
Experiments:
Assay type in all cases: biochemical
[1] = molecular target: ERK1 (Homo sapiens, UniProt P27361); assay: Radiometric protein kinase assay, ERK1 phosphotransferase activity; settings: for % Activity Change 1 μM: peptide 1 μM; for % Activity Change 10 μM: peptide 10 μM; for % Activity Change 50 μM: peptide 50 μM; for ERK1 activity inhibited by % compared to control / % Activity Change 500 μM: peptide 500 μM
Procedure, shortened: (§1)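 Reaction is started with [γ-33P]ATP (250 μM stock, 0.8 μCi), with peptide at six levels (1–500 μM) or 10% DMSO. Run 30°C, 20 min, then spot onto P81 paper, wash in 1% phosphoric acid and scintillation count. Substrate-free blank is subtracted. Duplicates, repeated twice.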

[2] = molecular target: CDK5/p25 (Homo sapiens, UniProt Q00535); assay: Radiometric protein kinase assay, CDK5/p25 phosphotransferase activity; settings: for % Activity Change 1 μM: peptide 1 μM, negative = inhibition; for % Activity Change 1 μM / % Activity Change 10 μM / % Activity Change 50 μM / % Activity Change 100 μM / % Activity Change 250 μM / % Activity Change 500 μM: vs control without inhibitor, duplicate; for % Activity Change 10 μM: peptide 10 μM; for % Activity Change 50 μM: peptide 50 μM; for % Activity Change 500 μM: peptide 500 μM
CDK5/p25, sequence (Q00535 whole entry): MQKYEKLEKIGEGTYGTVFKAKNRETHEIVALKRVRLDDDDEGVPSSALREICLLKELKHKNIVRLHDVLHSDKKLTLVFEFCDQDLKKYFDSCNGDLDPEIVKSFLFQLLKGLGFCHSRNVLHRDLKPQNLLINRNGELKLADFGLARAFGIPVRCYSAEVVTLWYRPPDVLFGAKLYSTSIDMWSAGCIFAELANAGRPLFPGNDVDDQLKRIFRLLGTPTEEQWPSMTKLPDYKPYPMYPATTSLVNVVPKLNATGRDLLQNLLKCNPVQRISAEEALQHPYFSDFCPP
Procedure, shortened: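 GST-tagged CDK5/p25 co-expressed in Sf9 cells via baculovirus, 15 nM final, with calf thymus histone H1 (1 mg/ml final) in MOPS pH 7.2 buffer with MgCl2, EGTA, EDTA, DTT. Reaction started with [γ-33P]ATP (250 μM stock, 0.8 μCi) and run 20 min at 30°C. Products were spotted on P81 paper, washed in 1% phosphoric acid and scintillation-counted. No-substrate blank was subtracted. Peptide tested 1–500 μM against 10% DMSO control, two experiments in duplicate.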

[3] = molecular target: CDK5/p35 (Homo sapiens, UniProt Q00535); assay: Radiometric protein kinase assay, CDK5/p35 phosphotransferase activity; settings: for % Activity Change 1 μM: peptide 1 μM; for % Activity Change 1 μM / % Activity Change 10 μM / % Activity Change 50 μM / % Activity Change 100 μM / % Activity Change 250 μM / % Activity Change 500 μM: duplicate; for % Activity Change 10 μM: peptide 10 μM; for % Activity Change 50 μM: peptide 50 μM; for % Activity Change 500 μM: peptide 500 μM
CDK5/p35, sequence (Q00535 whole entry): as above

[4] = molecular target: GSK3β (Homo sapiens, UniProt P49841); assay: Radiometric protein kinase assay, GSK3β phosphotransferase activity; settings: for % Activity Change 1 μM: peptide 1 μM, positive = activation; for % Activity Change 10 μM: peptide 10 μM; for % Activity Change 50 μM: peptide 50 μM; for GSK3β phosphotransferase activity activated by % compared to control / % Activity Change 500 μM: peptide 500 μM
GSK3β, sequence (P49841 whole entry, species assumed): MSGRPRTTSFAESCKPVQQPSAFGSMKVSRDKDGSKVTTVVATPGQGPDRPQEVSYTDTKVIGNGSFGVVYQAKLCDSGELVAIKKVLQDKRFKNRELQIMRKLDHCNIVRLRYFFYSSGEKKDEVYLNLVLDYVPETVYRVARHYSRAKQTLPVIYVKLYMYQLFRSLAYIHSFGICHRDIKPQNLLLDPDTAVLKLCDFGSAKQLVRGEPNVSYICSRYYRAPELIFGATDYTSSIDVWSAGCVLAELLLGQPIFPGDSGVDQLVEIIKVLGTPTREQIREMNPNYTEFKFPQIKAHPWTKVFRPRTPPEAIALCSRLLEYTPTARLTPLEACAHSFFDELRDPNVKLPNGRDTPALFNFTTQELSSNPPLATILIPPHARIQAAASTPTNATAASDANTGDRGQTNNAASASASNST
Procedure, shortened: as §1

ERK1, sequence (P27361 whole entry, species assumed): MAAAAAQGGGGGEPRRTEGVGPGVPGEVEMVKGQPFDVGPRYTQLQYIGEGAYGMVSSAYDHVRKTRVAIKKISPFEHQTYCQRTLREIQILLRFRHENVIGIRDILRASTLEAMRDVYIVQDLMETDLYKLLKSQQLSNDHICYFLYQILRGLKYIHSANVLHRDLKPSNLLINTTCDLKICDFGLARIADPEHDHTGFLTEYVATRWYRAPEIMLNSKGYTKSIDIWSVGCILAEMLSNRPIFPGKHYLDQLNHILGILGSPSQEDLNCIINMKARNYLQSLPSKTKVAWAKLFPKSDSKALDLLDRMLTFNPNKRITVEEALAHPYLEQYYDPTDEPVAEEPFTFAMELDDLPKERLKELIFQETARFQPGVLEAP

In the case of `CC[C@H](C)[C@H](NC(=O)[C@H](CCC(N)=O)NC(=O)[C@H](CC(C)C)NC(=O)[C@H](CCSC)NC(=O)[C@H](CCCCN)NC(=O)[C@H](CO)NC(=O)[C@H](CO)NC(=O)[C@H](CCSC)NC(=O)[C@H](CC(C)C)NC(=O)[C@H](CC(N)=O)NC(=O)[C@@H](NC(=O)[C@@H](NC(=O)[C@H](CO)NC(=O)[C@H](CC(C)C)NC(=O)[C@H](CS)NC(=O)[C@H](CCCNC(=N)N)NC(=O)[C@H](CC(=O)O)NC(=O)[C@H](Cc1c[nH]c2ccccc12)NC(=O)[C@H](Cc1ccccc1)NC(=O)[C@H](C)NC(=O)[C@H](CCC(=O)O)NC(=O)[C@@H](N)CCCCN)C(C)C)[C@@H](C)CC)C(=O)N[C@@H](CC(N)=O)C(=O)N[C@@H](C)C(=O)O` [p5-WT] (H-KEAFWDRCLSVINLMSSKMLQINA-OH), the “% Activity Change 1 μM” value ([1]; duplicate) is reported as 0%, the “% Activity Change 10 μM” value ([1]; duplicate) is reported as 0% and the “% Activity Change 50 μM” value ([1]; duplicate) is reported as “–3%”. The “% Activity Change 100 μM” value ([1]; peptide 100 μM, duplicate) was “–6%”, the “ERK1 activity inhibited by % compared to control” value [1] was 25% and the “% Activity Change 500 μM” value ([1]; duplicate) was “–25%”. For the same compound, the IC50 [2] was 169 µM, the “% CFC (percent change from control)” value ([2]; 79-peptide scan, relative to p5-WT peptide (#1), negative = greater inhibition) was 0% and the “% Activity Change 1 μM” value [2] was 0%. The “% Activity Change 10 μM” value [2] was “–13%”, the “% Activity Change 50 μM” value [2] was “–20%” and the “% Activity Change 100 μM” value ([2]; peptide 100 μM) was “–41%”. The “CDK5/p25 phosphotransferase activity inhibited by % compared to control” value ([2]; peptide 250 μM) was 59%, the “% Activity Change 250 μM” value ([2]; peptide 250 μM) was “–59%” and the “% Activity Change 500 μM” value [2] was “–72%”. For the same compound, the IC50 [3] was 217 µM, the “% Activity Change 1 μM” value [3] was 2% and the “% Activity Change 10 μM” value [3] was “–2%”. For the same compound, the “% Activity Change 50 μM” value [3] was “–10%”, the “% Activity Change 100 μM” value ([3]; peptide 100 μM) was “–29%” and the “CDK5/p35 activity inhibited by % compared to control” value ([3]; peptide 250 μM) was 53%. For the same compound, the “% Activity Change 250 μM” value ([3]; peptide 250 μM) was “–53%”, the “% Activity Change 500 μM” value [3] was “–76%” and the “% Activity Change 1 μM” value ([4]; duplicate) was “–3%”. For the same compound, the “% Activity Change 10 μM” value ([4]; duplicate) was “–1%”, the “% Activity Change 50 μM” value ([4]; duplicate) was 0% and the “% Activity Change 100 μM” value ([4]; peptide 100 μM, duplicate) was 8%. For the same compound, the “GSK3β phosphotransferase activity activated by % compared to control” value [4] was 24% and the “% Activity Change 500 μM” value ([4]; duplicate) was 24%.
For `CC[C@H](C)[C@H](NC(=O)[C@H](CCC(N)=O)NC(=O)[C@@H](NC(=O)[C@H](CCSC)NC(=O)[C@H](CCCCN)NC(=O)[C@H](CO)NC(=O)[C@@H](NC(=O)[C@H](CCSC)NC(=O)[C@H](CC(C)C)NC(=O)[C@H](CC(N)=O)NC(=O)[C@@H](NC(=O)[C@@H](NC(=O)[C@H](CO)NC(=O)[C@H](CC(C)C)NC(=O)[C@H](C)NC(=O)[C@H](CCCNC(=N)N)NC(=O)[C@H](CCC(=O)O)NC(=O)[C@H](Cc1ccc(O)cc1)NC(=O)[C@H](Cc1ccccc1)NC(=O)[C@H](C)NC(=O)[C@H](CC(N)=O)NC(=O)[C@@H](N)CCCCN)[C@@H](C)CC)[C@@H](C)CC)[C@@H](C)O)C(C)C)C(=O)N[C@@H](CC(N)=O)C(=O)N[C@H](C(=O)O)C(C)C` [p5-MT] (H-KNAFYERALSIINLMTSKMVQINV-OH), the IC50 [1] was 425 µM, the “% Activity Change 1 μM” value ([1]; duplicate) was 1% and the “% Activity Change 10 μM” value ([1]; duplicate) was 0%. The “% Activity Change 50 μM” value ([1]; duplicate) was “–2%”, the “% Activity Change 250 μM” value ([1]; peptide 250 μM, duplicate) was “–35%” and the “ERK1 activity inhibited by % compared to control” value [1] was 54%. The “% Activity Change 500 μM” value ([1]; duplicate) was “–54%”, the IC50 [2] was 119 µM and the “% Activity Change 1 μM” value [2] was 2%. The “% Activity Change 10 μM” value [2] was “–8%”, the “% Activity Change 50 μM” value [2] was “–22%” and the “CDK5/p25 phosphotransferase activity inhibited by % compared to control” value ([2]; peptide 100 μM) was 46%. The “% Activity Change 100 μM” value ([2]; peptide 100 μM) was “–46%”, the “% Activity Change 250 μM” value ([2]; peptide 250 μM) was “–73%” and the “% Activity Change 500 μM” value [2] was “–85%”. The IC50 [3] was 83 µM, the “% Activity Change 1 μM” value [3] was “–3%” and the “% Activity Change 10 μM” value [3] was “–14%”. For the same compound, the “% Activity Change 50 μM” value [3] was “–35%”, the “CDK5/p35 phosphotransferase activity inhibited by % compared to control” value ([3]; peptide 100 μM) was 57% and the “% Activity Change 100 μM” value ([3]; peptide 100 μM) was “–57%”. The “% Activity Change 250 μM” value ([3]; peptide 250 μM) was “–73%”, the “% Activity Change 500 μM” value [3] was “–84%” and the “% Activity Change 1 μM” value ([4]; duplicate) was “–1%”. For the same compound, the “% Activity Change 10 μM” value ([4]; duplicate) was 3%, the “% Activity Change 50 μM” value ([4]; duplicate) was 6% and the “GSK3β phosphotransferase activity activated by % compared to control” value [4] was 40%. For the same compound, the “% Activity Change 500 μM” value ([4]; duplicate) was 40%.
